According to ChEMBL document CHEMBL2424590, “4-[18F]Fluoro-m-hydroxyphenethylguanidine: a radiopharmaceutical for quantifying regional cardiac sympathetic nerve density with positron emission tomography” (J Med Chem, 2013):

Assays:
Rattus norvegicus [1] = test: Biodistribution in Sprague-Dawley rat uterus at 20 to 120 uCi, iv after 5 mins by gamma counting analysis; assay type: ADME, organism-based; conditions: in vivo
Method in brief: (§1)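 Male and female rats (2 per sex per time point, 280–330 g) under light isoflurane given tail-vein bolus of 20–120 μCi tracer in 0.05–0.10 mL isotonic 60 mM sodium phosphate, pH 5.4. Tissues sampled at 5, 30, 60 or 120 min, weighed and gamma-counted. Decay-corrected dpm per gram normalised to injected dpm and body weight, given as %ID·kg/g.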

Lung [2] = test: Biodistribution in Sprague-Dawley rat lung at 20 to 120 uCi, iv after 30 mins by gamma counting analysis; assay type: ADME, organism-based; conditions: in vivo, 0.5 h
Method in brief: (§2)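 Sprague-Dawley rats (280–330 g), 2 male and 2 female per time point (5, 30, 60, 120 min), under light isoflurane, received a tail-vein bolus of 20–120 μCi tracer in 0.05–0.10 mL isotonic 60 mM sodium phosphate, pH 5.4. Tissues were weighed and gamma-counted. Decay-corrected dpm/g was normalized to injected dpm per kg body weight (%ID·kg/g).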

Spleen = test: Biodistribution in Sprague-Dawley rat spleen at 20 to 120 uCi, iv after 120 mins by gamma counting analysis; assay type: ADME, organism-based; conditions: in vivo, 2 h; method in brief: as §2
Nucleic Acid [3] = test: Ratio of drug level in heart to liver in rhesus macaque monkey at 5 to 6 mCi, iv after 90 mins by PET analysis; assay type: ADME, organism-based, Macaca mulatta; conditions: in vivo, 1.5 h
[4] = Drug uptake in rhesus macaque monkey adrenal glands 5 to 6 mCi, iv after 90 mins by PET analysis in presence of desipramine; assay type: ADME, organism-based, Macaca mulatta, Adrenal gland; conditions: in vivo, 1.5 h
Rattus norvegicus [5] = test: Biodistribution in Sprague-Dawley rat stomach at 20 to 120 uCi, iv after 120 mins by gamma counting analysis; assay type: ADME, organism-based; conditions: in vivo, 2 h; method in brief: as §1
Adrenal = test: Biodistribution in Sprague-Dawley rat adrenal at 20 to 120 uCi, iv after 60 mins by gamma counting analysis; assay type: ADME, organism-based, Adrenal tissue; conditions: in vivo, 1 h; method in brief: as §2
Bone = test: Biodistribution in Sprague-Dawley rat bone at 20 to 120 uCi, iv after 120 mins by gamma counting analysis; assay type: ADME, organism-based, Bone element; conditions: in vivo, 2 h; method in brief: as §2
[6] = Drug excretion in rat urinary bladder at 0.5 mCi by PET analysis; conditions: in vivo
Liver = test: Biodistribution in Sprague-Dawley rat liver at 20 to 120 uCi, iv after 60 mins by gamma counting analysis; assay type: ADME, organism-based; conditions: in vivo, 1 h; method in brief: as §2
[7] = Drug metabolism in rhesus macaque monkey spinal column assessed as fluorine-18 level at 5 to 6 mCi, iv after 90 mins by sagittal PET analysis; assay type: ADME, organism-based, Macaca mulatta; conditions: in vivo, 1.5 h
Brain [8] = test: Biodistribution in Sprague-Dawley rat brain at 20 to 120 uCi, iv after 120 mins by gamma counting analysis; assay type: ADME, organism-based; conditions: in vivo, 2 h; method in brief: as §2
Lung [9] = test: Biodistribution in Sprague-Dawley rat lung at 20 to 120 uCi, iv after 120 mins by gamma counting analysis; assay type: ADME, organism-based; conditions: in vivo, 2 h; method in brief: as §2
Rattus norvegicus [10] = test: Biodistribution in Sprague-Dawley rat uterus at 20 to 120 uCi, iv after 30 mins by gamma counting analysis; assay type: ADME, organism-based; conditions: in vivo, 0.5 h; method in brief: as §1
[11] = Half life in Sprague-Dawley rat heart sympathetic neurons at 2 uCi/mL administered as infusion by gamma counting analysis; assay type: ADME, tissue-based; conditions: sympathetic neuron
Method in brief: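 Isolated working rat hearts perfused with 54 μM corticosterone in all perfusates to block uptake-2. Tracer infused at <10 nM total mass for 10 min to measure neuronal uptake rate (mL/min/g wet), then switched to normal perfusate to follow clearance over 2 h.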

[12] = Drug uptake in rhesus macaque monkey liver at 5 to 6 mCi, iv after 90 mins by PET analysis; assay type: ADME, organism-based, Macaca mulatta; conditions: in vivo, 1.5 h
Lung [13] = test: Biodistribution in Sprague-Dawley rat lung at 20 to 120 uCi, iv after 60 mins by gamma counting analysis; assay type: ADME, organism-based; conditions: in vivo, 1 h; method in brief: as §2
[14] = Half life in rhesus macaque monkey plasma at 5 to 6 mCi, iv by RP-HPLC analysis; assay type: ADME, organism-based, Macaca mulatta
Method in brief: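 Six venous samples (1.5–2.0 mL; typically 1, 2, 4, 10, 30, 60 min) drawn during the monkey PET scan into heparin and centrifuged 1 min at 12000 × g. Plasma deproteinised with HClO₄ (final 0.4 N), spun, neutralised with KOH to pH 7.0–7.5 and filtered twice (0.22 μm). Analysed by reverse-phase HPLC (10% EtOH in 60 mM NaH₂PO₄, pH 5.4, 1.0 mL/min) with NaI(Tl) radiodetection. Decay-corrected intact fraction per sample; T1/2 is the time at which 50% of plasma activity is metabolite.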

Ovary = test: Biodistribution in Sprague-Dawley rat ovary at 20 to 120 uCi, iv after 60 mins by gamma counting analysis; assay type: ADME, organism-based, Female gonad; conditions: in vivo, 1 h
Method in brief: as §2, with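 “g)” for “g), 2 male and 2 female per time point (5, 30, 60, 120 min),”, “isoflurane” for “isoflurane,”, “Sampling was at 5, 30, 60 or 120 min. […]” for “Tissues”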

Muscle tissue [15] = test: Biodistribution in Sprague-Dawley rat muscle at 20 to 120 uCi, iv after 5 mins by gamma counting analysis; assay type: ADME, organism-based; conditions: in vivo; method in brief: as §2
Heart [16] = test: Biodistribution in Sprague-Dawley rat heart at 20 to 120 uCi, iv after 5 mins by gamma counting analysis; assay type: ADME, organism-based; conditions: in vivo; method in brief: as §2
Nucleic Acid [17] = test: Ratio of drug level in heart to blood in rhesus macaque monkey at 5 to 6 mCi, iv after 90 mins by PET analysis; assay type: ADME, organism-based, Macaca mulatta; conditions: other tissue, 1.5 h
Pancreas = test: Biodistribution in Sprague-Dawley rat pancreas at 20 to 120 uCi, iv after 5 mins by gamma counting analysis; assay type: ADME, organism-based; conditions: in vivo; method in brief: as §2
Kidney [18] = test: Biodistribution in Sprague-Dawley rat kidney at 20 to 120 uCi, iv after 5 mins by gamma counting analysis; assay type: ADME, organism-based; conditions: in vivo; method in brief: as §2
Rattus norvegicus [19] = test: Biodistribution in Sprague-Dawley rat uterus at 20 to 120 uCi, iv after 60 mins by gamma counting analysis; assay type: ADME, organism-based; conditions: in vivo, 1 h; method in brief: as §1
Heart [20] = test: Biodistribution in Sprague-Dawley rat heart at 20 to 120 uCi, iv after 30 mins by gamma counting analysis; assay type: ADME, organism-based; conditions: in vivo, 0.5 h; method in brief: as §2
Kidney [21] = test: Biodistribution in Sprague-Dawley rat kidney at 20 to 120 uCi, iv after 120 mins by gamma counting analysis; assay type: ADME, organism-based; conditions: in vivo, 2 h; method in brief: as §2
Muscle tissue [22] = test: Biodistribution in Sprague-Dawley rat muscle at 20 to 120 uCi, iv after 60 mins by gamma counting analysis; assay type: ADME, organism-based; conditions: in vivo, 1 h; method in brief: as §2
[23] = Drug metabolism in rhesus macaque monkey spinal column assessed as fluorine-18 level at 5 to 6 mCi, iv after 90 mins by transaxial PET analysis; assay type: ADME, organism-based, Macaca mulatta; conditions: in vivo, 1.5 h
Blood [24] = test: Biodistribution in Sprague-Dawley rat blood at 20 to 120 uCi, iv after 120 mins by gamma counting analysis; assay type: ADME, organism-based; conditions: in vivo, 2 h; method in brief: as §2
Rattus norvegicus [25] = test: Biodistribution in Sprague-Dawley rat uterus at 20 to 120 uCi, iv after 120 mins by gamma counting analysis; assay type: ADME, organism-based; conditions: in vivo, 2 h; method in brief: as §1
Brain [26] = test: Biodistribution in Sprague-Dawley rat brain at 20 to 120 uCi, iv after 30 mins by gamma counting analysis; assay type: ADME, organism-based; conditions: in vivo, 0.5 h; method in brief: as §2
Blood [27] = test: Drug uptake in rhesus macaque monkey whole blood at 0.1 mCi after 10 to 85 mins by gamma counting analysis; assay type: ADME, tissue-based, Macaca mulatta
[28] = Drug uptake in rhesus macaque monkey adrenal glands 5 to 6 mCi, iv after 90 mins by PET analysis; assay type: ADME, organism-based, Macaca mulatta, Adrenal gland; conditions: in vivo, 1.5 h
Testes = test: Biodistribution in Sprague-Dawley rat testes at 20 to 120 uCi, iv after 30 mins by gamma counting analysis; assay type: ADME, organism-based, Testis; conditions: in vivo, 0.5 h; method in brief: as §1

**Q.** For `N=C(N)NCCc1ccc([18F])c(O)c1`, which Drug uptake (Rattus norvegicus [1]) is on record?
**A.** The Drug uptake was 0.268 %IDKg/g.

**Q.** What about the Drug uptake (Lung [2]) of the same compound?
**A.** Its Drug uptake is 0.136 %IDKg/g.

**Q.** And the Drug uptake (Spleen)?
**A.** The Drug uptake was 0.235 %IDKg/g.

**Q.** What about the Ratio (Nucleic Acid [3]) of the same compound?
**A.** Its Ratio is 2.5.

**Q.** And the Drug uptake [4]?
**A.** The Drug uptake was “Not Active”.

**Q.** And the Drug uptake (Rattus norvegicus [5])?
**A.** The Drug uptake was 0.089 %IDKg/g.

**Q.** What about the Drug uptake (Adrenal) of the same compound?
**A.** The Drug uptake was 0.193 %IDKg/g.

**Q.** And the Drug uptake (Bone)?
**A.** The Drug uptake was 0.016 % ID/g.

**Q.** And the Drug excretion [6]?
**A.** The Drug excretion was 19.9 %ID.

**Q.** And the Drug uptake (Liver)?
**A.** Its Drug uptake is 0.35 %IDKg/g.

**Q.** And the Drug metabolism [7]?
**A.** Its Drug metabolism is “Active”.

**Q.** What about the Drug uptake (Brain [8]) of the same compound?
**A.** The Drug uptake was 0.001 %IDKg/g.

**Q.** And the Drug uptake (Lung [9])?
**A.** Its Drug uptake is 0.036 %IDKg/g.

**Q.** And the Drug uptake (Rattus norvegicus [10])?
**A.** The Drug uptake was 0.155 %IDKg/g.

**Q.** What about the t1/2 [11] of the same compound?
**A.** The t1/2 was over 1440 min.

**Q.** And the Drug uptake [12]?
**A.** Its Drug uptake is “Not Active”.

**Q.** And the Drug uptake (Lung [13])?
**A.** The Drug uptake was 0.091 %IDKg/g.

**Q.** What about the half-life [14] of the same compound?
**A.** The half-life was 2.5 min.

**Q.** What about the Drug uptake (Ovary) of the same compound?
**A.** Its Drug uptake is 0.142 %IDKg/g.

**Q.** What about the Drug uptake (Muscle tissue [15]) of the same compound?
**A.** The Drug uptake was 0.019 % ID/g.

**Q.** What about the Drug uptake (Heart [16]) of the same compound?
**A.** The Drug uptake was 0.746 %IDKg/g.

**Q.** And the Ratio (Nucleic Acid [17])?
**A.** Its Ratio is 3.

**Q.** And the Drug uptake (Pancreas)?
**A.** Its Drug uptake is 0.137 %IDKg/g.

**Q.** And the Drug uptake (Kidney [18])?
**A.** The Drug uptake was 1.398 %IDKg/g.

**Q.** What about the Drug uptake (Rattus norvegicus [19]) of the same compound?
**A.** The Drug uptake was 0.112 %IDKg/g.

**Q.** And the Drug uptake (Heart [20])?
**A.** The Drug uptake was 0.602 %IDKg/g.

**Q.** What about the Drug uptake (Kidney [21]) of the same compound?
**A.** Its Drug uptake is 0.078 %IDKg/g.

**Q.** And the Drug uptake (Muscle tissue [22])?
**A.** Its Drug uptake is 0.016 % ID/g.

**Q.** What about the Drug metabolism [23] of the same compound?
**A.** Its Drug metabolism is “Active”.

**Q.** What about the Drug uptake (Blood [24]) of the same compound?
**A.** The Drug uptake was 0.009 % ID/g.

**Q.** And the Drug uptake (Rattus norvegicus [25])?
**A.** Its Drug uptake is 0.081 %IDKg/g.

**Q.** What about the Drug uptake (Brain [26]) of the same compound?
**A.** The Drug uptake was 0.003 %IDKg/g.

**Q.** What about the SUV (Blood [27]) of the same compound?
**A.** The SUV was 3.6.

**Q.** What about the Drug uptake [28] of the same compound?
**A.** The Drug uptake was “Active”.

**Q.** And the Drug uptake (Testes)?
**A.** Its Drug uptake is 0.01 %IDKg/g.
